Laboratory results as given in ChEMBL document CHEMBL1123882, “Potential antitumor agents. 51. Synthesis and antitumor activity of substituted phenazine-1-carboxamides” (J Med Chem, 1987).

How the values were obtained:
[1] = (§1) Optimal dose required after intraperitoneal administration on days 5,9 and 13 to inhibit the growth of lewis lung carcinoma (LL) cells was determined (in vivo); format: functional, Mus musculus
Outline: (§2)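 Mice were inoculated iv with 10^6 Lewis lung cells. Drug was given ip in 0.1 mL 30% v/v EtOH/water on days 5, 9 and 13. The optimal dose (mg/kg per day) is the one giving maximal increase in life span; survivors were scored at 60 days, in groups of six.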

P388 [2] = experiment: Optimal dose in mg/kg administered intraperitoneally on days 1,5 and 9 required to inhibit the growth of P388 leukemia cells was determined (in vivo); format: functional, Mus musculus
Outline: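 Mice were inoculated ip with 10^6 P388 cells. Drug was given ip as a solution in 0.1 mL 30% v/v EtOH/water on days 1, 5 and 9. The optimal dose (mg/kg per day) is the one giving maximal increase in life span; survivors were scored at 50 days, in groups of six.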

[3] = (§3) Average increase in life span of treated animals over control groups of tumor-bearing untreated animals when given at optimal dose (in vivo); format: functional, Mus musculus
Outline: (§4)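 Mice inoculated ip with 10^6 P388 cells (drug ip on days 1, 5, 9) or iv with 10^6 Lewis lung cells (drug ip on days 5, 9, 13). Drug given as a solution in 0.1 mL 30% v/v EtOH/water, in mg/kg per day. Value is the average life-span increase versus untreated tumor-bearing controls at the optimal dose. Significance thresholds: ILS >20% (P388), >40% (LL). Groups of six.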

P388 [4] = experiment: as §3; format: functional, Mus musculus; outline: as §4
L1210 = experiment: Nanomolar concentration required to reduce the growth of L1210 cells in culture to 50% of control values after 70 h (in vitro); format: functional, cell-based; conditions: Mus musculus, L1210, 70 h
Outline: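 L1210 cells were grown in culture with drug for 70 h. IC50 is the drug concentration (nM) reducing growth to 50% of control values.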

[5] = Lipophilicity (HPLC); format: physicochemical
[6] = system: Lewis lung carcinoma cell line; experiment: Average increase in life span of treated animals over control groups of tumor-bearing untreated animals when given at optimal dose;NA means no significant activity (in vivo); format: functional, organism-based; conditions: Mus musculus
Outline: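 Mice received drug ip as a solution in 0.1 mL 30% v/v EtOH/water at the optimal dose. For P388, 10^6 cells were inoculated ip and drug given on days 1, 5 and 9. For LL, 10^6 cells were inoculated iv and drug given on days 5, 9 and 13. ILS is the mean life-span increase over untreated tumor-bearing controls, significant above 20% (P388) or 40% (LL). Groups were of six. NA means no significant activity up to acutely toxic doses.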

[7] = system: Lewis lung carcinoma cell line; experiment: as §1; format: functional, Mus musculus; outline: as §2

| SMILES | OD [1] | OD (P388 [2]) | ILS max [3] | ILS max (P388 [4]) | IC50 (L1210) | Rm [5] | ILS max [6] | OD [7] |
| --- | --- | --- | --- | --- | --- | --- | --- | --- |
| CN(C)CCNC(=O)c1cccc2c1nc1ccccc1[n+]2[O-] | 150 mg/kg/day | 150 mg/kg/day | 51 | 81 | 3000 nM | -0.58 | – | – |
| CN(C)CCCCNC(=O)c1cccc2nc3ccccc3nc12 | – | 150 mg/kg/day | – | 49 | 1170 nM | -0.11 | Not significant | 225 mg/kg/day |
